Results of several laboratories.
Lines come from different studies, so protocols differ.

O=C1CCC(N2Cc3cc(C4CCN(Cc5ccccc5)CC4)ccc3C2=O)C(=O)N1 (stereo not shown) — AUC(0-t) (male CD-1 mouse; plasma; intravenous; 1 mg/kg): 310 ng·h/mL
Cc1ncsc1-c1ccc([C@H](CC(=O)N2CC3(C2)CN(c2ccc(C#Cc4ccc(C(=O)N5CCC(n6cc(-c7ccc8c(c7)CCN8C(=O)Cc7cccc(OC(F)(F)F)c7)c7c(N)ncnc76)CC5)cc4)cn2)C3)NC(=O)[C@@H]2C[C@@H](O)CN2C(=O)[C@@H](NC(=O)C2(F)CC2)C(C)(C)C)cc1 — AUC(0-t) (male C57BL/6 mouse; plasma; intravenous; 1 mg/kg): 5920 ng·h/mL
NCc1ccc(-c2nn(Cc3ccccc3)c3ccccc23)o1 — AUC(0-t) (male CD-1 mouse; plasma; intraperitoneal; 30 mg/kg): 9120 ng·h/mL
Cc1cc(-c2ccnc3[nH]cc(F)c23)cc(F)c1[C@@]1(O)[C@H](C)CN(C2CCS(=O)(=O)CC2)C[C@@H]1C — AUC(0-t) (male CD-1 mouse; plasma; oral; 3 mg/kg): 3220 ng·h/mL
NCc1ccc(-c2nn(Cc3ccncc3)c3ccccc23)o1 — AUC(0-t) (male CD-1 mouse; plasma; oral; 10 mg/kg): 314 ng·h/mL
OCc1nc2ccc(NCc3ccc(C(F)(F)F)cc3)cc2[nH]1 — AUC(0-t) (male BALB/c mouse; plasma; intravenous; 1 mg/kg): 482 ng·h/mL
COC1=CC(c2ccc[nH]2)=N/C1=C\c1cc(Cc2ccc(OC(F)(F)F)cc2)c(C)[nH]1.Cl — AUC(0-t) (male CD-1 mouse; liver; oral; 40 mg/kg; single dose): 101000 ng·h/mL
OCc1ccc(-c2nn(Cc3ccccc3)c3ccccc23)o1 — AUC(0-t) (male CD-1 mouse; plasma; intraperitoneal; 30 mg/kg): 3370 ng·h/mL
Cc1ccc(OCC(=O)N[C@@H](Cc2c[nH]c3ccccc23)C(=O)OC(C)C)cc1 — AUC(0-t) (male Sprague-Dawley mouse; plasma; intravenous; 10 mg/kg): 2460 ng·h/mL
CCOC(=O)c1c(NC(=O)CNC(C)C)sc2c1CCCCC2 — AUC(0-t) (male mouse; plasma; intraperitoneal; 5 mg/kg; single dose): 300 ng·h/mL
Cc1ccc2c(c1)C(=O)[C@]1(O)CCN(c3ccc4nc(C)ccc4c3)C1=N2.Cl — AUC(0-t) (C57BL/6 mouse; plasma; subcutaneous; 2 mg/kg): 0.98 µM·h
Cc1nc2ccc(OCc3ccc(C(F)(F)F)cc3)cc2[nH]1 — AUC(0-t) (male BALB/c mouse; plasma; intravenous; 1 mg/kg): 3800 ng·h/mL
Cc1cc(-c2ccnc3[nH]cc(F)c23)cc(F)c1[C@@]1(O)[C@H](C)CN(C(=O)CN)C[C@@H]1C — AUC(0-t) (male CD-1 mouse; plasma; oral; 3 mg/kg): 16900 ng·h/mL
Cc1ncsc1-c1ccc([C@H](C)NC(=O)[C@@H]2C[C@@H](O)CN2C(=O)[C@@H](NC(=O)CCCCCCCCC(=O)N2CCC(n3cc(-c4ccc5c(c4)CCN5C(=O)Cc4cccc(OC(F)(F)F)c4)c4c(N)ncnc43)CC2)C(C)(C)C)cc1 — AUC(0-t) (male C57BL/6 mouse; plasma; intravenous; 1 mg/kg): 1240 ng·h/mL
C[C@@H](CN1CCC(n2c(=O)[nH]c3cc(Cl)ccc32)CC1)NC(=O)c1ccc2ccccc2c1 — AUC(0-t) (male CD-1 mouse; brain; intravenous; 1 mg/kg; single dose): 0.302 ng·h/mL
COC1=CC(c2ccc[nH]2)=N/C1=C\c1[nH]c(Cc2ccc(OC(F)(F)F)cc2)cc1Cc1ccc(OC(F)(F)F)cc1 — AUC(0-t) (male CD-1 mouse; plasma; oral; 40 mg/kg; single dose): 84100 ng·h/mL
CO[C@H]1/C=C/O[C@@]2(C)Oc3c(C)c(O)c4c(c3C2=O)C2=NC3(CCN(CC(C)C)CC3)NC2=C(NC(=O)/C(C)=C\C=C\[C@H](C)[C@H](O)[C@@H](C)[C@@H](O)[C@@H](C)[C@H](OC(C)=O)[C@@H]1C)C4=O — AUC(0-t) (female CD-1 mouse; plasma; oral; 10 mg/kg): 11200 ng·h/mL
CN(C)C(=O)c1cc2cnc(Nc3ccc(-c4ccc5c(=O)cc(N6CCOCC6)oc5c4)cc3)nc2n1C1CCCC1.Cl — AUC(0-t) (BALB/c mouse; plasma; intravenous; 2 mg/kg): 2790 ng·h/mL
Cc1ncsc1-c1ccc([C@H](CC(=O)N2CCN(c3ccc(C#Cc4ccc(C(=O)N5CCC(n6cc(-c7ccc8c(c7)CCN8C(=O)Cc7cccc(OC(F)(F)F)c7)c7c(N)ncnc76)CC5)cc4)cn3)CC2)NC(=O)[C@@H]2C[C@@H](O)CN2C(=O)[C@@H](NC(=O)C2(F)CC2)C(C)(C)C)cc1 — AUC(0-t) (male C57BL/6 mouse; plasma; intravenous; 1 mg/kg): 7260 ng·h/mL
